Values after ≈ are worked out from the molar mass of the structure shown. Blank lines part the entries; values can stand above or below the molecule they belong to.
Key:
[1] = Inhibition of Wnt3A-induced Wnt transcription (unknown origin) expressed in HEK293 cells coexpressing TK-driven Rluc after 20 to 22 hrs by super-top flash reporter gene assay; type: cell-based; settings: Homo sapiens
Summary of the method: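 HEK-293 cells (DMEM, 10% FBS) were co-transfected with Super(8x)TOPflash, a Wnt3A expression vector and TK-driven Renilla luciferase. After 8 h at 37 °C, 5% CO2, cells were seeded at 25,000/well and treated at 1.6, 8, 40, 200, 1000 or 5000 nM, or with DMSO, for 20-22 h in triplicate. Firefly/Renilla luminescence was taken relative to DMSO, and IC50 was found by nonlinear regression.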

MCF7 [2] = assay: Induction of apoptosis in human MCF7 cells after 24 hrs by caspase-Glo 3/7 reagent based luminescence assay; type: functional, cell-based; settings: MCF7, 24 h
Summary of the method: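 MCF-7 cells were plated at 25,000/well (DMEM, 10% FBS) and grown 24 h, then treated at 1.6 nM–5 µM or with DMSO for 24 h. Caspase 3/7 activity was read by Caspase-Glo 3/7 luminescence. Triplicate signals relative to DMSO were analysed by nonlinear regression.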

MDA-MB-231 [3] = assay: Antiproliferative activity against human MDA-MB-231 cells after 24 hrs by SYBR green dye based fluorescence assay; type: functional, cell-based; settings: MDA-MB-231, 24 h
Summary of the method: (§1)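 Cells were plated at 500/well in DMEM/10% FBS and allowed to attach for 24 h at 37 °C, 5% CO2. They were then exposed to 1.6 nM–5 µM or DMSO. One plate was harvested every 24 h over 7 days and frozen at -20 °C. DNA was quantified by SYBR Green fluorescence (Ex495/Em535). Triplicate values relative to DMSO went to nonlinear regression for IC50.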

MCF7 [4] = assay: Antiproliferative activity against human MCF7 cells after 24 hrs by SYBR green dye based fluorescence assay; type: functional, cell-based; settings: MCF7, 24 h; summary of the method: as §1
[5] = Lipophilicity, log D of the compound at pH 3; type: physicochemical; settings: buffer
[6] = Solubility of the compound; type: physicochemical
[7] = Lipophilicity, log D of the compound at pH 7; type: physicochemical; settings: buffer
[8] = Oral bioavailability in rat; type: ADME, organism-based; settings: in vivo
Mus musculus [9] = assay: Upregulation of PARP cleavage expression level in tumors of athymic nude mouse xenografted with human MDA-MB-231 cells at 20 mg/kg, ip qd administered every consecutive day in presence of doxorubicin at 5 mg/kg/week measured on day 51 by Western blot analysis relative to control; type: functional
Summary of the method: (§2)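 MDA-MB-231 xenograft tumors were excised from nu/nu mice at study termination (day 51), after 16 days of i.p. treatment started on day 35. p53, phospho-Ser15-p53 and PARP cleavage were quantified by Western blot and compared with vehicle-treated animals.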

MDA-MB-231 [10] = assay: Antitumor activity against human MDA-MB-231 cells xenografted in athymic nude mouse assessed as average tumor volume at 20 mg/kg, ip qd administered every consecutive day in presence of doxorubicin at 5 mg/kg/week measured on day 35 relative to control; type: functional
[11] = molecular target: Voltage-gated inwardly rectifying potassium channel KCNH2 (Homo sapiens, UniProt Q12809); assay: Inhibition of human ERG up to 50 uM
Mus musculus [12] = assay: Upregulation of p53 protein expression level in tumors of athymic nude mouse xenografted with human MDA-MB-231 cells at 20 mg/kg, ip qd administered every consecutive day in presence of doxorubicin at 5 mg/kg/week measured on day 51 by Western blot analysis relative to control; type: functional; summary of the method: as §2
MDA-MB-231 [13] = assay: Synergistic antiproliferative activity against human MDA-MB-231 cells assessed as combination index at ED75 after 72 hrs in presence of doxorubicin by SYBR green dye based fluorescence assay; type: functional
Summary of the method: (§3)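 Cells were plated at 2,000/well (DMEM, 10% FBS) and incubated 24 h at 37 °C, 5% CO2. Test compound at 1.6 nM–2 µM was given with or without doxorubicin (MCF-7: 1.6 nM–2 µM; MDA-MB-231: 4 nM–5 µM), or DMSO, for 72 h. DNA was measured by SYBR Green fluorescence (Ex495/Em535). Triplicate values relative to DMSO were used for IC50 and Chou-Talalay combination index analysis.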

MCF7 [14] = assay: Synergistic antiproliferative activity against human MCF7 cells assessed as combination index at ED90 after 72 hrs in presence of doxorubicin by SYBR green dye based fluorescence assay; type: functional; summary of the method: as §3
MDA-MB-231 [15] = assay: Synergistic antiproliferative activity against human MDA-MB-231 cells assessed as combination index at 8 nM after 72 hrs in presence of doxorubicin by SYBR green dye based fluorescence assay; type: functional; summary of the method: as §3
MDA-MB-231 [16] = assay: Synergistic antiproliferative activity against human MDA-MB-231 cells assessed as combination index at ED90 after 72 hrs in presence of doxorubicin by SYBR green dye based fluorescence assay; type: functional; summary of the method: as §3
Mus musculus [17] = assay: Upregulation of phospho Ser15-53 protein expression level in tumors of athymic nude mouse xenografted with human MDA-MB-231 cells at 20 mg/kg, ip qd administered every consecutive day in presence of doxorubicin at 5 mg/kg/week measured on day 51 by Western blot analysis relative to control; type: functional; summary of the method: as §2
MDA-MB-231 [18] = assay: Synergistic antitumor activity against human MDA-MB-231 cells xenografted in athymic nude mouse assessed as reduction in tumor weight at 20 mg/kg, ip qd administered every consecutive day in presence of doxorubicin at 5 mg/kg/week measured on day 51; type: functional; parameters: scale not given: the % may be the effect or the level left
MDA-MB-231 [19] = assay: Antitumor activity against human MDA-MB-231 cells xenografted in athymic nude mouse assessed as decrease in tumor volume at 20 mg/kg, ip qd administered for 16 consecutive days in presence of doxorubicin at 5 mg/kg/week relative to control; type: functional; parameters: scale not given: the % may be the effect or the level left
[20] = Metabolic stability in human liver microsomes measured at > 60 mins in presence of NADPH by HPLC analysis; type: ADME, microsome; settings: 1 h
MDA-MB-231 [21] = assay: Potentiation of doxorubicin-induced antiproliferative activity against human MDA-MB-231 cells at 8 nM after 72 hrs by SYBR green dye based fluorescence assay relative to control; type: functional; summary of the method: as §3
MDA-MB-231 [22] = assay: Antitumor activity against human MDA-MB-231 cells xenografted in athymic nude mouse assessed as decrease in tumor volume at 20 mg/kg, ip qd administered for 16 consecutive days relative to control; type: functional; parameters: scale not given: the % may be the effect or the level left
[23] = Metabolic stability in rat liver microsomes measured at > 60 mins in presence of NADPH by HPLC analysis; type: ADME, microsome; settings: 1 h
[24] = Drug uptake in serum of athymic nude mouse xenografted with human MDA-MB-231 cells at 20 mg/kg, ip qd administered for 16 consecutive days by HPLC/MS analysis; type: ADME, organism-based; settings: read-out: Drug uptake
Summary of the method: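 In the MDA-MB-231 xenografted nu/nu mice given 20 mg/kg/day i.p. for 16 days, serum drug concentration was measured by HPLC at the end of the study and confirmed by LCMS.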

MCF7 [25] = assay: Synergistic antiproliferative activity against human MCF7 cells assessed as combination index at ED75 after 72 hrs in presence of doxorubicin by SYBR green dye based fluorescence assay; type: functional; summary of the method: as §3
MCF7 [26] = assay: Potentiation of doxorubicin-induced antiproliferative activity against human MCF7 cells at 8 nM after 72 hrs by SYBR green dye based fluorescence assay relative to control; type: functional; summary of the method: as §3
MDA-MB-231 [27] = assay: Antitumor activity against human MDA-MB-231 cells xenografted in athymic nude mouse assessed as average tumor volume at 20 mg/kg, ip qd administered every consecutive day in presence of doxorubicin at 5 mg/kg/week measured on day 51 (reference value: 653 +/- 192 mm3); type: functional
[28] = Inhibition of human CYP450 at 50 uM; type: ADME
MCF7 [29] = assay: Synergistic antiproliferative activity against human MCF7 cells assessed as combination index at 8 nM after 72 hrs in presence of doxorubicin by SYBR green dye based fluorescence assay; type: functional; summary of the method: as §3
MDA-MB-231 [30] = assay: Antitumor activity against human MDA-MB-231 cells xenografted in athymic nude mouse assessed as decrease in tumor volume at 5 mg/kg, ip administered per week for 16 days relative to control; type: functional; parameters: scale not given: the % may be the effect or the level left

Voltage-gated inwardly rectifying potassium channel KCNH2, sequence (Q12809 whole entry): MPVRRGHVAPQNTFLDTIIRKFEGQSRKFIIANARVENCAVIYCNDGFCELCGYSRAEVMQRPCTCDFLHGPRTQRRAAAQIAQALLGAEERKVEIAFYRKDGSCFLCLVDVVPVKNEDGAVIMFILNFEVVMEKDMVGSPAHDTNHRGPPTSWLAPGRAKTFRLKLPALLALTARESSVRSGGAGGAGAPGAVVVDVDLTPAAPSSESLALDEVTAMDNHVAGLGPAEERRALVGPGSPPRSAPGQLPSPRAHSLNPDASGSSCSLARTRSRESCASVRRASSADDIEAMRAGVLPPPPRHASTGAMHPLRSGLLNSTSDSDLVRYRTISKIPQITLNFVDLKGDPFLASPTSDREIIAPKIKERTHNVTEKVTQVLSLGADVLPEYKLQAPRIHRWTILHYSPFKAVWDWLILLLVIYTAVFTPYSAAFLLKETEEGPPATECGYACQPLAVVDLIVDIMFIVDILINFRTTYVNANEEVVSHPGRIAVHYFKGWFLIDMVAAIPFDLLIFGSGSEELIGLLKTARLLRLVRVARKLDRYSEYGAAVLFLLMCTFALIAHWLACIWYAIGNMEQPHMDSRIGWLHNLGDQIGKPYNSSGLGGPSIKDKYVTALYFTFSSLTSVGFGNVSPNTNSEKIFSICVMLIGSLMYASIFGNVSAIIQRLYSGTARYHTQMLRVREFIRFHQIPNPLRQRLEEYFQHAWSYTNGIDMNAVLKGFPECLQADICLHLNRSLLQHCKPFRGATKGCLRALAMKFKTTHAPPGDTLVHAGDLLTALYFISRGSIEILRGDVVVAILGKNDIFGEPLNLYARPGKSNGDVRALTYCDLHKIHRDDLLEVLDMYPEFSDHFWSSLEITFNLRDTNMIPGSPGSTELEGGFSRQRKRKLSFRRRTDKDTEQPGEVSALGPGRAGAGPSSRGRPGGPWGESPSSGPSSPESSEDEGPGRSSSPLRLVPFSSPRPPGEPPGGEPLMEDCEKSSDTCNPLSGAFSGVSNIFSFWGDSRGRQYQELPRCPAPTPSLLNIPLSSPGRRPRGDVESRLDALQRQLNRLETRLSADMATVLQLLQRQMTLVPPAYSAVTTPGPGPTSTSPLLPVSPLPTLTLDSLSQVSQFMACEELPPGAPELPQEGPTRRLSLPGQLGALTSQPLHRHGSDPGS

IC50 [1]: 7 nM
EC50 (MCF7 [2]): 61 nM
IC50 (MDA-MB-231 [3]): 17 nM
IC50 (MCF7 [4]): 15 nM
SMILES: Cc1ccc2c(c1)CCCN2S(=O)(=O)c1ccc(N2CCCC2=O)cc1

IC50 [1]: 1650 nM
SMILES: O=S(=O)(c1ccc(-n2cccn2)cc1)N1CCCc2ccccc21

IC50 [1]: > 5000 nM
EC50 (MCF7 [2]): > 5000 nM
IC50 (MDA-MB-231 [3]): > 5000 nM
IC50 (MCF7 [4]): > 5000 nM
SMILES: CCCN(c1ccccc1)S(=O)(=O)c1ccc(N2CCCC2=O)cc1

logD [5]: 1.7
solubility [6]: 26.6 µM (≈ 9.53 µg/mL)
IC50 [1]: 10 nM
logD [7]: 1.7
SMILES: O=C1CCCN1c1ccc(S(=O)(=O)N2CCOc3ccccc32)cc1

bioavailability [8]: 15 to 20%
logD [5]: 1.9
solubility [6]: 28.2 µM (≈ 10.5 µg/mL)
IC50 [1]: 11 nM
EC50 (MCF7 [2]): 13 nM
Stability [20]: Stable
logD [7]: 1.9
Stability [23]: Stable
concentration at 16 days [24]: 200 ng/mL
inhibition (INH) [28]: Not Active
IC50 (MDA-MB-231 [3]): 13 nM
IC50 (MCF7 [4]): 10 nM
SMILES: CN1CCN(S(=O)(=O)c2ccc(N3CCCC3=O)cc2)c2ccccc21
fold change (FC) (Mus musculus [9]): 30
Activity (MDA-MB-231 [10]): 154 mm3
inhibition (INH) [11]: Not Active
fold change (FC) (Mus musculus [12]): 1.5
CI (MDA-MB-231 [13]): 0.68
CI (MCF7 [14]): 0.97
CI (MDA-MB-231 [15]): <1
CI (MDA-MB-231 [16]): 0.72
fold change (FC) (Mus musculus [17]): 3
Activity (MDA-MB-231 [18]): 93.7%
Activity (MDA-MB-231 [19]): 93.7 - 96.2%
fold change (FC) (MDA-MB-231 [21]): 2 - 3
Activity (MDA-MB-231 [22]): 91.5%
CI (MCF7 [25]): 0.75
fold change (FC) (MCF7 [26]): 2 - 3
Activity (MDA-MB-231 [27]): 24.7 mm3
CI (MCF7 [29]): <1

IC50 [1]: > 5000 nM
SMILES: CC(=O)N(C)c1ccc(S(=O)(=O)N2CCCc3ccccc32)cc1

IC50 [1]: > 5000 nM
SMILES: O=C1CCCCN1c1ccc(S(=O)(=O)N2CCCc3ccccc32)cc1

IC50 [1]: > 5000 nM
SMILES: O=C1CCCN1c1ccc(S(=O)(=O)N2CCN(CCO)c3ccccc32)cc1

IC50 [1]: > 5000 nM
SMILES: O=C1CCCN1c1ccc(S(=O)(=O)N2CCCCC2)cc1

IC50 [1]: 660 nM
EC50 (MCF7 [2]): 307 nM
IC50 (MDA-MB-231 [3]): 608 nM
IC50 (MCF7 [4]): 318 nM
SMILES: CC(C)(C)c1ccc2c(c1)CCCN2S(=O)(=O)c1ccc(N2CCCC2=O)cc1

IC50 [1]: > 5000 nM
SMILES: O=C1CCCN1c1ccc(C(=O)N2CCCc3ccccc32)cc1

IC50 [1]: 7 nM
EC50 (MCF7 [2]): 6 nM
IC50 (MDA-MB-231 [3]): 16 nM
IC50 (MCF7 [4]): 4 nM
SMILES: CN1CCN(S(=O)(=O)c2ccc(N3CCCC3)cc2)c2ccccc21

SMILES: COc1cccc2c1C(=O)c1c(O)c3c(c(O)c1C2=O)C[C@@](O)(C(=O)CO)C[C@@H]3O[C@H]1C[C@H](N)[C@H](O)[C@H](C)O1 [DOXORUBICIN]
Activity (MDA-MB-231 [30]): 84.3%

IC50 [1]: > 5000 nM
SMILES: O=C1CCCN1c1ccc(S(=O)(=O)N2CCc3ccccc32)cc1

logD [5]: 1.5
solubility [6]: 19 µM (≈ 6.49 µg/mL)
IC50 [1]: 15 nM
logD [7]: 2.9
SMILES: O=S(=O)(c1ccc(N2CCC=N2)cc1)N1CCCc2ccccc21
